Data as given in ChEMBL document CHEMBL1125388, “New modified heterocyclic phenylalanine derivatives. Incorporation into potent inhibitors of human renin” (J Med Chem, 1992).
Where “and” joins values, the source holds several entries; their conditions need not be identical. Equal entries are not always repeated.

What follows are molecules tested against T1, Renin (Homo sapiens, UniProt P00797) (assay: Inhibition of human recombinant renin).
T1 sequence (P00797 whole entry): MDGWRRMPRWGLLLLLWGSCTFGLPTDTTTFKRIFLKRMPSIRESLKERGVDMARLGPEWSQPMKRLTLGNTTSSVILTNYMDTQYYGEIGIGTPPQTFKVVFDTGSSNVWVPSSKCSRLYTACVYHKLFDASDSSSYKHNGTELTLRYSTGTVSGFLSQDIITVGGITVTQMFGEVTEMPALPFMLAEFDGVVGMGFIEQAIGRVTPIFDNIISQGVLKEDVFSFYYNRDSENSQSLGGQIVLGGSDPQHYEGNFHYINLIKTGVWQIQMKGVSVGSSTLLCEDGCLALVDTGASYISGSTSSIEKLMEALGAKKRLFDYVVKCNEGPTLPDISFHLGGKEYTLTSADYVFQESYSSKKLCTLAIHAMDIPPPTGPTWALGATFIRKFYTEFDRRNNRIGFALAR
Procedure, shortened: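 Recombinant human renin (0.05 GU/mL, set to generate 30-40 ng A1/mL per h) incubated with 20 μM human renin substrate stock, pH 5.7 phosphate buffer with BSA, EDTA and PMSF, 1% DMSO final, 37 °C for 1 h; 4 °C blank tubes. RIA (3 h room temperature, γ counting) against standard curve; IC50 reported.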
CCC[C@H](NC(=O)[C@H](Cc1ccccc1)N1Cc2ccccc2C1=O)C(=O)N[C@@H](CC1CCCCC1)C(O)C(=O)OC(C)C (stereo not given in full) gave an IC50 of 0.0089 µM. CC(C)CC(NC(=O)[C@H](Cc1ccccc1)N1CCCC1=O)C(=O)N[C@@H](CC1CCCCC1)C(O)C(=O)OC(C)C (stereo not given in full) gave an IC50 of 0.157 µM. Work on CC(C)CC(NC(=O)[C@H](Cc1ccccc1)N1Cc2ccccc2C1=O)C(=O)N[C@@H](CC1CCCCC1)C(O)C(=O)OC(C)C (stereo not given in full) yielded an IC50 of 0.036 µM. In the case of COC(=O)C(O)[C@H](CC1CCCCC1)NC(=O)C(Cc1cnc[nH]1)NC(=O)[C@H](Cc1ccccc1)N1Cc2ccccc2C1=O (stereo not given in full), the IC50 is reported as 0.186 µM. COC(=O)C(O)[C@H](CC1CCCCC1)NC(=O)C(CC(C)C)NC(=O)[C@H](Cc1ccccc1)N1Cc2ncccc2C1=O (stereo not given in full) showed an IC50 of 0.207 µM. CC(C)CC(NC(=O)[C@H](Cc1ccccc1)N1Cc2nccn2C1=O)C(=O)N[C@@H](CC1CCCCC1)C(O)C(=O)OC(C)C (stereo not given in full) gave an IC50 of 0.1 µM. For COC(=O)C(O)[C@H](CC1CCCCC1)NC(=O)C(CC(C)C)NC(=O)[C@H](Cc1ccccc1)NC(=O)OC(C)(C)C (stereo not given in full), the IC50 was 0.008 µM and 0.024 µM. COC(=O)C(O)[C@H](CC1CCCCC1)NC(=O)C(CC(C)C)NC(=O)[C@H](Cc1ccccc1)N1C(=O)c2cccc3cccc(c23)C1=O (stereo not given in full) showed an IC50 of 0.391 µM. Work on CC(C)CC(NC(=O)[C@H](Cc1ccccc1)N1CC2CCCN2C1=O)C(=O)N[C@@H](CC1CCCCC1)C(O)C(=O)OC(C)C (stereo not given in full) yielded an IC50 of 0.141 µM. In the case of COC(=O)C(O)[C@H](CC1CCCCC1)NC(=O)C(CC(C)C)NC(=O)[C@H](Cc1ccccc1)N1Cc2ccccc2C1=O (stereo not given in full), the IC50 is reported as 0.023 µM. With CC(C)CC(NC(=O)[C@H](Cc1ccccc1)N1Cc2cccc3cccc(c23)C1=O)C(=O)N[C@@H](CC1CCCCC1)C(O)C(=O)OC(C)C (stereo not given in full) the IC50 was 0.08 µM. Work on CCCC[C@H](NC(=O)[C@H](Cc1ccccc1)N1Cc2ccccc2C1=O)C(=O)N[C@@H](CC1CCCCC1)C(O)C(=O)OC(C)C (stereo not given in full) yielded an IC50 of 0.016 µM.

These molecules were tested against T2, Renin (Homo sapiens) (UniProt P00797) (assay: Inhibition of human recombinant renin at 1 uM).
T2 sequence (whole entry): T1 sequence (P00797 whole entry)
Molecule COC(=O)C(O)[C@H](CC1CCCCC1)NC(=O)C(CC(C)C)NC(=O)[C@H](Cc1ccccc1)N1C(=O)OC(C)(C)C1C (stereo not given in full) has an inhibition of 76%. Molecule COC(=O)C(O)[C@H](CC1CCCCC1)NC(=O)C(CC(C)C)NC(=O)[C@H](Cc1ccccc1)N1CC(C)(C)OC1=O (stereo not given in full) has an inhibition of 86.4%. COC(=O)C(O)[C@H](CC1CCCCC1)NC(=O)C(CC(C)C)NC(=O)[C@H](Cc1ccccc1)N1C(=O)c2ccccc2C1=O (stereo not given in full) gave an inhibition of 45%.
